This note sets out measurements from ChEMBL document CHEMBL3864185, “Identification of N-(2-Phenoxyethyl)imidazo[1,2-a]pyridine-3-carboxamides as New Antituberculosis Agents” (ACS Med Chem Lett, 2016).

Converted amounts (≈) assume the structure as drawn.

The subject of test [1] is Mycobacterium tuberculosis. Put plainly: Antimycobacterial activity against isoniazid/rifampicin-resistant Mycobacterium tuberculosis isolate 11168 after 7 days by microplate alamar blue assay. In kind it is functional. The note with it: isolate 11168, 168 h. A digest of the protocol: (§1)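 Microplate Alamar Blue Assay against clinical MDR M. tuberculosis isolates 11168 and 9160, both resistant to isoniazid and rifampicin. Read-out was fluorescence. MIC was the lowest concentration that reduced fluorescence by >90% versus the mean of replicate bacterium-only controls.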
For orientation: Alamar Blue is a resazurin reagent that responds to reducing activity.

Test [2] concerns Mycobacterium tuberculosis. The test can be described thus: Antimycobacterial activity against isoniazid/rifampicin-resistant Mycobacterium tuberculosis isolate 9160 after 7 days by microplate alamar blue assay. It is filed as functional. The note with it: isolate 9160, 168 h. A digest of the protocol:
as §1

Turning to `Cc1ccc2nc(C)c(C(=O)NCCOc3ccc(Cl)cc3)n2c1`, the MIC (commonly the lowest concentration that inhibits growth of the organism) in test [1] was 0.025 µg/mL (≈ 0.0727 µM); in test [2] it was 0.028 µg/mL (≈ 0.0814 µM).

`Cc1cccc(OCCNC(=O)c2c(C)nc3ccc(C)cn23)c1`: the minimal inhibitory concentration (MIC) turned out to be 0.026 µg/mL (≈ 0.0804 µM) in test [1] and 0.033 µg/mL (≈ 0.102 µM) in test [2].

With `Cc1ccc2nc(C)c(C(=O)NCCOc3ccc(Br)cc3)n2c1`, the minimal inhibitory concentration (MIC) worked out at 0.036 µg/mL (≈ 0.0927 µM) in test [1] and 0.051 µg/mL (≈ 0.131 µM) in test [2].

Turning to `COc1cccc(OCCNC(=O)c2c(C)nc3ccc(C)cn23)c1`, the minimal inhibitory concentration (MIC) in test [1] was determined as 0.029 µg/mL (≈ 0.0854 µM); in test [2], 0.035 µg/mL (≈ 0.103 µM).

On to `Cc1ccc2nc(C)c(C(=O)NCCOc3ccccc3C)n2c1`, for which the minimum inhibitory concentration (MIC) in test [1] is 0.036 µg/mL (≈ 0.111 µM); in test [2], 0.05 µg/mL (≈ 0.155 µM).

Regarding `COc1ccc(OCCNC(=O)c2c(C)nc3ccc(C)cn23)cc1`, the results for the minimal inhibitory concentration (MIC) in test [1] and in test [2] were 0.026 µg/mL (≈ 0.0766 µM) and 0.034 µg/mL (≈ 0.1 µM), respectively.

With `Cc1ccc2nc(C)c(C(=O)NCCOc3ccccc3)n2c1`, the MIC worked out at 0.03 µg/mL (≈ 0.097 µM) in test [1] and 0.047 µg/mL (≈ 0.152 µM) in test [2].

For `NNC(=O)c1ccncc1` [ISONIAZID], the MIC in test [1] and in test [2] was above 40 µg/mL in each case.

Take `CO[C@H]1/C=C/O[C@@]2(C)Oc3c(C)c(O)c4c(O)c(c(/C=N/N5CCN(C)CC5)c(O)c4c3C2=O)NC(=O)/C(C)=C\C=C\[C@H](C)[C@H](O)[C@@H](C)[C@@H](O)[C@@H](C)[C@H](OC(C)=O)[C@@H]1C` [RIFAMPIN]: the MIC came out at 36.9 µg/mL (≈ 44.8 µM) in test [1] and 38.6 µg/mL (≈ 47 µM) in test [2].
